Measurements published in ChEMBL document CHEMBL1155522, “Molecular docking studies of phlorotannins from Eisenia bicyclis with BACE1 inhibitory activity” (Bioorg Med Chem Lett, 2010).

Tests used:
Beta-secretase 1 [1] = target: T1, Beta-secretase 1 (Homo sapiens, UniProt P56817); assay: Inhibition of human recombinant BACE1 after 60 mins by FRET assay
Outline: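 Test samples dissolved in 10% DMSO; the 50% inhibitory concentration is reported as mean ± S.E.M. of triplicate determinations.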

Beta-secretase 1 [2] = target: T1, Beta-secretase 1; assay: Noncompetitive inhibition of human recombinant BACE1 after 60 mins by Dixon plot analysis
Outline: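 Inhibitor dissolved in 10% DMSO and tested at two concentrations. A Dixon plot of reciprocal enzyme velocity (1/V) against inhibitor concentration was used to assign the inhibition type and to derive the Ki of the enzyme–inhibitor complex.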

T1 sequence (P56817 whole entry): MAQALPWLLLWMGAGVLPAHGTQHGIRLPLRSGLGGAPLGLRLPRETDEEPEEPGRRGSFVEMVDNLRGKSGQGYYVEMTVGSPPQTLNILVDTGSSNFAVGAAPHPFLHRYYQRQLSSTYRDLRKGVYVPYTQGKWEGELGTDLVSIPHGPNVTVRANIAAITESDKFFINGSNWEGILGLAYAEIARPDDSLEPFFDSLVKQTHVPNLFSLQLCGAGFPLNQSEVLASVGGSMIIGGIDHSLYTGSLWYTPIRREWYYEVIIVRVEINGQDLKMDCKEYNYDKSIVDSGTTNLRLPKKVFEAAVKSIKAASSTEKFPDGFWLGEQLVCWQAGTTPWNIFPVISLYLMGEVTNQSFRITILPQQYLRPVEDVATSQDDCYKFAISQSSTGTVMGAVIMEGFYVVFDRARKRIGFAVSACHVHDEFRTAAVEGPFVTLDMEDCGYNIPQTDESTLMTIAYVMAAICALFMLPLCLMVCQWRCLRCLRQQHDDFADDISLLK

Row | Structure (SMILES) | Activity (Beta-secretase 1 [1]) | IC50 (Beta-secretase 1 [1]) [µM] | Ki (Beta-secretase 1 [2]) [µM]
1 | Oc1cc(O)cc(Oc2c(O)cc(O)c3c2Oc2c(O)cc(Oc4c(O)cc(O)cc4O)cc2O3)c1 | Dose-dependent effect | 8.59 | 7.2
2 | O=c1c(O)c(-c2ccc(O)c(O)c2)oc2cc(O)cc(O)c12 | Dose-dependent effect |  | 
3 | Oc1cc(O)cc(Oc2c(O)cc(O)c3c2Oc2c(O)cc(Oc4c(O)cc(Oc5c(O)cc(O)c6c5Oc5c(O)cc(O)cc5O6)cc4O)cc2O3)c1 [DIECKOL] | Dose-dependent effect | 2.21 | 1.5
4 | Oc1cc(O)c2oc3cc(O)c4oc5cc(O)cc(O)c5oc4c3oc2c1 [DIOXINODEHYDROECKOL] | Dose-dependent effect | 5.35 | 8
5 | Oc1cc(O)cc(Oc2c(O)cc(O)c3c2Oc2c(O)cc(O)cc2O3)c1 [ECKOL] | Dose-dependent effect | 12.2 | 13.9
6 | Oc1cc(O)cc(Oc2c(O)cc(O)c3c2Oc2c(O)cc4oc5c(Oc6cc(O)cc(O)c6)c(O)cc(O)c5c4c2O3)c1 [PHLOROFUCOFUROECKOL A] | Dose-dependent effect | 2.13 | 1.3
7 | Oc1cc(O)cc(O)c1 [PHLOROGLUCINOL] | Dose-dependent effect | 36.5 | 
8 | Oc1cc(O)cc(Oc2c(O)cc(O)cc2Oc2c(O)cc(O)cc2O)c1 [TRIPHLOROETHOL A] | Dose-dependent effect | 11.7 | 12.1
